What was measured:
Pseudomonas aeruginosa [1] = experiment: Bactericidal activity against Pseudomonas aeruginosa ATCC 9027 assessed as colony forming unit at 5 ug/ml measured at 6 hrs by time kill assay (reference value: 10^8 CFU/ml); format: functional; conditions: dose 5 µg/ml
Summary of the method: (§1)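 Overnight Pseudomonas aeruginosa culture adjusted in Mueller–Hinton broth to about 2.5 × 10⁵ CFU/mL. Compound added at 2.5, 5 or 10 µg/mL, then incubated at 37 °C with shaking (580 rpm) for 22 h. Viable colonies counted on plates at 2, 4, 6, 8 and 22 h. Quantification limit 100 CFU/mL; triplicate.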

Staphylococcus aureus [2] = experiment: Bactericidal activity against […] Staphylococcus aureus ATCC 25923 assessed as colony forming unit at 2.5 ug/ml measured at 6 hrs by time kill assay (reference value: 1.2 x 10^6 CFU/ml); format: functional; conditions: dose 2.5 µg/ml
Summary of the method: (§2)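 S. aureus overnight culture was adjusted in MHB to ~8 × 10⁵ CFU/mL. Compound was added and the mixture incubated at 37 °C with shaking (580 rpm) for 22 h. Aliquots were plated for colony counts at 2, 4, 6, 8 and 22 h, with a quantification limit of 100 CFU/mL. Runs were done in triplicate.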

Pseudomonas aeruginosa [3] = experiment: Bactericidal activity against Pseudomonas aeruginosa ATCC 9027 assessed as colony forming unit at 5 ug/ml measured at 2 hrs by time kill assay (reference value: 3.6 x 10^5 CFU/ml); format: functional; conditions: dose 5 µg/ml; summary of the method: as §1
Staphylococcus aureus [4] = experiment: Bactericidal activity against […] Staphylococcus aureus ATCC 25923 assessed as colony forming unit at 1.25 ug/ml measured at 6 hrs by time kill assay (reference value: 1.2 x 10^6 CFU/ml); format: functional; conditions: dose 1.25 µg/ml; summary of the method: as §2
Staphylococcus aureus [5] = experiment: Bactericidal activity against […] Staphylococcus aureus ATCC 25923 assessed as colony forming unit at 2.5 ug/ml measured at 4 hrs by time kill assay (reference value: 7.8 x 10^6 CFU/ml); format: functional; conditions: dose 2.5 µg/ml; summary of the method: as §2
Candida albicans = experiment: Antifungal activity against Candida albicans CEMTC 34 assessed as fungal growth inhibition by CLSI protocol based serial microdilution method; format: functional
Summary of the method: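 Candida albicans grown in Sabouraud dextrose broth with two-fold serial compound dilutions from water stocks; final inoculum about 5 × 10⁵ CFU/mL. Incubated at 37 °C with orbital shaking (580 rpm). MIC is the lowest concentration preventing growth, by absorbance at 595 nm. MFC is the lowest concentration with no visible growth. Duplicates in two separate experiments.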

Staphylococcus aureus [6] = experiment: Bactericidal activity against […] Staphylococcus aureus ATCC 25923 assessed as colony forming unit at 1.25 ug/ml measured at 4 hrs by time kill assay (reference value: 7.8 x 10^6 CFU/ml); format: functional; conditions: dose 1.25 µg/ml; summary of the method: as §2
[7] = Selectivity index, ratio of CC50 for HEK293T cells assessed as reduction in cell viability measured after 24 hrs by MTT assay to MIC for Salmonella enterica ATCC 14028 assessed as bacterial growth inhibition by CLSI protocol based serial microdilution method; format: toxicity; conditions: human, read-out: Selectivity Index
[8] = Selectivity index, ratio of CC50 for HEK293T cells assessed as reduction in cell viability measured after 24 hrs by MTT assay to MIC for Escherichia coli ATCC 25922 assessed as bacterial growth inhibition by CLSI protocol based serial microdilution method; format: toxicity; conditions: human, read-out: Selectivity Index
Staphylococcus aureus [9] = experiment: Antibacterial activity against methicillin-resistant Staphylococcus aureus CEMTC 1695 assessed as concentration required to inhibit visible growth by CLSI protocol based serial microdilution method; format: functional
Staphylococcus aureus [10] = experiment: Bactericidal activity against […] Staphylococcus aureus ATCC 25923 assessed as colony forming unit at 5 ug/ml measured at 4 hrs by time kill assay (reference value: 7.8 x 10^6 CFU/ml); format: functional; conditions: dose 5 µg/ml; summary of the method: as §2
[11] = Selectivity index, ratio of CC50 for HEK293T cells assessed as reduction in cell viability measured after 24 hrs by MTT assay to MIC for Citrobacter freundii ATCC 8090 assessed as bacterial growth inhibition by CLSI protocol based serial microdilution method; format: toxicity; conditions: human, read-out: Selectivity Index
Pseudomonas aeruginosa [12] = experiment: Bactericidal activity against Pseudomonas aeruginosa ATCC 9027 assessed as reduction in colony forming unit at 5 ug/ml measured at 6 hrs by time kill assay relative to control; format: functional; set-up: scale not given: the % may be the effect or the level left; conditions: dose 5 µg/ml; summary of the method: as §1
Staphylococcus aureus [13] = experiment: Bactericidal activity against […] Staphylococcus aureus ATCC 25923 assessed as colony forming unit at 5 ug/ml measured at 8 hrs by time kill assay (reference value: 2.7 x 10^8 CFU/ml); format: functional; conditions: dose 5 µg/ml; summary of the method: as §2
[14] = Cytotoxicity against HEK293T cells assessed as reduction in cell viability measured after 24 hrs by MTT assay; format: cell-based, HEK-293T; conditions: human
Summary of the method: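 HEK293T or MCF-7 cells in IMDM with 10% FBS, seeded at 20,000 per well and grown overnight. Compounds at […] in fresh medium for 24 h at 37 °C, 5% CO₂. MTT then added for 4 h, precipitate dissolved overnight in SDS-HCl, absorbance read at 570 nm. Viability expressed relative to untreated cells, giving CC₅₀. Duplicate wells, at least two independent repeats.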

Staphylococcus aureus [15] = experiment: Bactericidal activity against […] Staphylococcus aureus ATCC 25923 assessed as colony forming unit at 5 ug/ml measured at 6 hrs by time kill assay (reference value: 1.2 x 10^6 CFU/ml); format: functional; conditions: dose 5 µg/ml; summary of the method: as §2
Pseudomonas aeruginosa [16] = experiment: Bactericidal activity against Pseudomonas aeruginosa ATCC 9027 assessed as reduction in colony forming unit at 2.5 ug/ml measured at 8 hrs by time kill assay relative to control; format: functional; set-up: scale not given: the % may be the effect or the level left; conditions: dose 2.5 µg/ml; summary of the method: as §1
Pseudomonas aeruginosa [17] = experiment: Antibacterial activity against Pseudomonas aeruginosa ATCC 9027 assessed as concentration required to inhibit visible growth by CLSI protocol based serial microdilution method; format: functional
Staphylococcus aureus [18] = experiment: Antibacterial activity against methicillin-resistant Staphylococcus aureus CEMTC 675 assessed as bacterial growth inhibition by CLSI protocol based serial microdilution method; format: functional
[19] = Cytotoxicity against MDCK cells assessed as cell death incubated for 48 hrs by MTT assay; format: cell-based, Canis lupus familiaris; conditions: dog
Pseudomonas aeruginosa [20] = experiment: Antibacterial activity against Pseudomonas aeruginosa ATCC 9027 assessed as bacterial growth inhibition by CLSI protocol based serial microdilution method; format: functional
Staphylococcus aureus [21] = experiment: Bactericidal activity against […] Staphylococcus aureus ATCC 25923 assessed as colony forming unit at 1.25 ug/ml measured at 8 hrs by time kill assay (reference value: 2.7 x 10^8 CFU/ml); format: functional; conditions: dose 1.25 µg/ml; summary of the method: as §2
Pseudomonas aeruginosa [22] = experiment: Bactericidal activity against Pseudomonas aeruginosa ATCC 9027 assessed as reduction in colony forming unit at 2.5 ug/ml measured at 6 hrs by time kill assay relative to control; format: functional; set-up: scale not given: the % may be the effect or the level left; conditions: dose 2.5 µg/ml; summary of the method: as §1
Enterococcus faecalis [23] = experiment: Antibacterial activity against Enterococcus faecalis ATCC 51299 assessed as concentration required to inhibit visible growth by CLSI protocol based serial microdilution method; format: functional
Enterococcus faecalis [24] = experiment: Antibacterial activity against Enterococcus faecalis ATCC 51299 assessed as bacterial growth inhibition by CLSI protocol based serial microdilution method; format: functional

Structure (SMILES) | Activity (Pseudomonas aeruginosa [1]) [CFU/ml] | Activity (Staphylococcus aureus [2]) [CFU/ml] | Activity (Pseudomonas aeruginosa [3]) [CFU/ml] | Activity (Staphylococcus aureus [4]) [CFU/ml] | Activity (Staphylococcus aureus [5]) [CFU/ml] | MIC (Candida albicans) [µg/mL] | Activity (Staphylococcus aureus [6]) [CFU/ml] | selectivity ratio at 24 h [7] | selectivity ratio at 24 h [8] | MBC (Staphylococcus aureus [9]) [µg/mL] | Activity (Staphylococcus aureus [10]) [CFU/ml] | selectivity ratio at 24 h [11] | Activity (Pseudomonas aeruginosa [12]) | Activity (Staphylococcus aureus [13]) [CFU/ml] | CC50 at 24 h [14] [µg/mL] | Activity (Staphylococcus aureus [15]) [CFU/ml] | Activity (Pseudomonas aeruginosa [16]) | MBC (Pseudomonas aeruginosa [17]) [µg/mL] | MIC (Staphylococcus aureus [18]) [µg/mL] | CC50 at 48 h [19] [µg/mL] | also measured
CCCCCCCCCCCC[N+]12CC[N+](Cc3ccccc3C[N+]34CC[N+](CCCCCCCCCCCC)(CC3)CC4)(CC1)CC2 | <100 | <100 | 130 | <100 | <100 | 3.1 | <100 | 3 | 3 | 1 | <100 | 3 | >=99.9% | <100 | 4 | <100 | >=99.9% | 3.1 | 0.5 | 1.9 | MIC (Pseudomonas aeruginosa [20]): 1.6 µg/mL; Activity (Staphylococcus aureus [21]): <100 CFU/ml; Activity (Pseudomonas aeruginosa [22]): >=99.9%; MBC (Enterococcus faecalis [23]): 1.6 µg/mL; MIC (Enterococcus faecalis [24]): 0.8 µg/mL
CCCCCCCCCCCC[N+]12CC[N+](CCC[N+]34CC[N+](CCCCCCCCCCCC)(CC3)CC4)(CC1)CC2 | <100 | <100 | <100 | <100 | <100 | 3.1 | <100 | 4 | 4 | 1 | <100 | 4 | >=99.9% | <100 | 6.5 | <100 | >=99.9% | 3.1 | 0.5 | 12.8 | MIC (Pseudomonas aeruginosa [20]): 1.6 µg/mL; Activity (Staphylococcus aureus [21]): <100 CFU/ml; Activity (Pseudomonas aeruginosa [22]): >=99.9%; MBC (Enterococcus faecalis [23]): 3.1 µg/mL; MIC (Enterococcus faecalis [24]): 1.6 µg/mL
